Active and inactive are the calls of the source.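 The calls were made as follows: active = inhibition of 30% or more at any tested concentration; inactive = the rest.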
Target: M17 leucyl aminopeptidase (Plasmodium falciparum 3D7)
Test: PfM17LAP leucine aminopeptidase inhibitors, dose response, counter-screen for PfM1AAP inhibitor project, biochemical, QFRET, set 2 (AID 602209)
Settings: recombinant PfM17LAP, H-Leu-NHMec fluorogenic cleavage
How it was run: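 Material: recombinant Plasmodium falciparum M17 leucine aminopeptidase enzyme; Medium: Tris-HCl pH 7.5 plus CoCl2; Reagent: H-Leu-NHMec, a fluorogenic peptide substrate, at 0.1 mM final; Compound dosing: 100–0.2 µM, 2-fold dilutions; Times: Enzyme–substrate reaction 90 min at room temperature; Measured by: NHMec fluorescence; Read-out basis: % inhibition and IC50 via 4-parameter fit; Controls: no-enzyme background wells.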

| SMILES | IC50 [µM] | inhibition (at 100 µM (top of the series)) | also measured |
| --- | --- | --- | --- |
| CC[C@H](C)[C@H](NC(=O)c1ccc(C(C)(C)C)cc1)C(=O)NCc1ccc2c(c1)OCO2 |  |  | inhibition (at 1.56 µM (top of the series)): inactive |
| O=C(NCc1ccc(Cl)cc1)C1CCN(S(=O)(=O)c2ccc(Br)s2)CC1 | 38.9 |  |  |
| O=C(NCc1ccccc1)C1CCN(S(=O)(=O)c2ccc(Br)s2)CC1 | 3.52 |  |  |
| O=C(NCc1ccc(F)cc1)C1CCN(S(=O)(=O)c2ccc(Br)s2)CC1 | 8.81 |  |  |
| CC[C@H](C)[C@H](NC(=O)c1ccc(C(C)(C)C)cc1)C(=O)NCc1ccc(Cl)cc1 |  | inactive |  |
| CC[C@H](C)[C@H](NS(=O)(=O)c1ccc(Br)s1)C(=O)NCc1ccc(Cl)cc1 |  | inactive |  |
| CC[C@H](C)[C@H](NS(=O)(=O)c1ccc(Br)s1)C(=O)NCc1ccc2c(c1)OCO2 |  | inactive |  |
| O=C(NCc1ccc2c(c1)OCO2)C1CCN(S(=O)(=O)c2ccc(Br)s2)CC1 | 3.57 |  |  |

From PubChem BioAssay AID602209 (Southern Research Specialized Biocontainment Screening …, 2012)
